# Screening data: PubChem BioAssay, several laboratories
# An excerpt weighted towards active compounds, which were near 11% of everything screened.
# Diaphorase act: compounds boosting diaphorase resazurin reduction – biochemical, uHTS, resorufin fluorescence, counter-screen for diaphorase-coupled primary assays, primary screen. Diaphorase/resazurin coupled assay, 16 min; active compounds read high; 1 = vehicle wells, 0 = NADH-free wells. activation factor at 20 µM. hit rate 0.005% among 190,000;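 active = diaphorase activity raised at least twofold by the compound at 20 µM; inactive = activation factor below 2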
#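 Material: Purified diaphorase enzyme from Clostridium kluyveri | Buffer or medium: 50 mM HEPES pH 7.4 with 4.542 mM MgCl2, 0.005% Tween 20 | Times: 16 min enzyme reaction, ambient temperature | Signal: Red resorufin fluorescence at 544/590 nm excitation/emission | Measure: Increased resorufin signal from activators or reducing compounds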
# Diaphorase inh: diaphorase inhibitors and chemical oxidizers, primary screen, counter-screen for diaphorase-coupled primary assays, biochemical, uHTS, resorufin fluorescence. diaphorase resazurin-to-resorufin fluorescence, NADH, 16 min; bacterial (C. kluyveri) enzyme, not human. inhibition, % at 20 µM. hit rate 0.69% among 190,000. AID 1217, 2008;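 active = primary screen inhibition at 20 µM above a set limit, cut at about 50% in these data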;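 also: plate controls were DMSO with full reaction for no effect and wells lacking NADH for full effect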
#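 controls = No-NADH positive control and DMSO neutral control | system = Clostridium kluyveri diaphorase enzyme | timing = reaction incubation of 16 min at room temperature | signal = resorufin fluorescence 544/590 nm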
# WT yeast gro inh: growth inhibition of WT strain, primary screen, mitochondrial fusion inhibitor project, WT and mutant strains, chemical genetic; hit rate 2.1% among 190,000; AID 1362, 2008; mitochondrial fusion phenotypic screen; inhibition, % at 10 µM; in the data active = inhibition above about 58%; tested in S. cerevisiae
# L major viab: Leishmania major promastigote growth inhibition, primary screen; Leishmania major promastigotes, resazurin fluorescence viability; inhibition, % at 10 µM; hit rate 9% among 200,000;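 also: promastigotes grown with compound for 44 hours at 28 °C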
# G6PDH CS: L. mesenteroides G6PDH inhibitors, counter-screen for G6PDH-coupled screening assays, biochemical, Leuconostoc mesenteroides enzyme; glucose-6-phosphate dehydrogenase [Leuconostoc mesenteroides]; Purified L. mesenteroides G6PDH, diaphorase/resazurin coupled fluorescence, 45 min; inhibition, % at 5 µM; hit rate 0.12% among 200,000; AID 1020, 2008
# Active calls of the source: *; nt = not tested or not shown. Rule as the data show it, unless noted: active = inhibition above about 50%; inactive = the rest.
SMILES,Diaphorase act,Diaphorase inh,WT yeast gro inh,L major viab,G6PDH CS
OCCN1CCN(c2ncnc3sc(-c4ccccc4)cc23)CC1,1,1.2,-5.3,7.2,4.4
Cc1ccccc1C(=O)N1CCN(c2ccc([N+](=O)[O-])c(NCc3cccnc3)c2)CC1,0.9,9.1,13.1,25.2,-23.4
COc1cc(OC)c(NS(=O)(=O)c2coc(C(N)=O)c2)cc1Cl,0.8,15.4,3.5,1.6,-1.9
Cc1oc2ccc(OC(=O)c3cccs3)cc2c1C(=O)OC(C)C,0.9,9.3,70.5*,-3.5,-7.4
Cc1ccc(C2=NC3(CCCC3)N=C2SCC(=O)Nc2ccc3c(c2)OCCO3)cc1,0.8,24.9,40.9,72.9*,18.6
CCOC(=O)COc1ccc(S(=O)(=O)NCCC2=CCCCC2)cc1,1,1.3,3.5,6.0,3.2
COc1ccc(C(=O)Nc2ccc(S(=O)(=O)N3CCCCC3C)cc2)c(OC)c1OC (stereo not drawn),0.9,5.9,4.4,61.2*,8.9
CCc1nc2oc3cc(OC)ccc3c(=O)c2c(=O)n1Cc1ccco1,0.9,5.8,nt,21.8,10.0
CCn1c(C)nc2cc(C(=O)NNC(=S)NC(=O)c3ccc(OC)cc3)ccc21,0.4,57.1*,-13.9,94.3*,-3.6
O=C(NCCC(c1ccccc1)c1ccccc1)c1cccs1,0.9,13.0,38.7,28.9,13.6
Cc1nn(C)cc1CN1CCCC(C(=O)c2ccc(-c3ccccc3)cc2)C1 (stereo not drawn),0.9,7.4,12.6,89.8*,14.9
Cc1ccnc(NC2OC(=O)c3ccccc32)c1 (stereo not drawn),1.1,-5.7,10.6,-3.8,3.0
Nc1nc(SCCO)[nH]c(=O)c1NC(=O)c1ccccc1F,0.9,7.6,-8.7,-6.0,6.1
CCCCNC(=O)c1sc(=S)n2c1[nH]c(=O)c1ccccc12,0.3,66.7*,-6.9,-8.2,4.2
Cc1ccc(-c2csc(=Nc3cccnc3)n2CCCn2ccnc2)cc1C,1,-3.7,3.4,94.8*,3.1
Cc1ccc(C)c(-c2cc(C(=O)Nc3sc(C)c(C)c3C(N)=O)c3ccccc3n2)c1,0.8,21.4,5.5,60.6*,3.3
Cc1cccc(NC(=S)NC23CN4CN(CN(C4)C2)C3)c1C,1.1,-7.5,15.6,3.5,4.1
C/C(CC(=O)NCc1ccc(F)cc1)=N\NC(N)=S,1,1.6,6.3,-3.1,10.8
C/C(=N\NC(=S)NCc1ccccc1)c1ccc2c(c1)OCCO2,0.8,20.2,56.9,5.1,2.7
Cc1ccsc1-c1n[nH]c(=S)n1CC(C)C,1,-1.6,8.1,-6.2,-3.4
CCOC(=O)c1c(C)nc2sc3c(=O)n(-c4ccc(OC)cc4)cnc3c2c1-c1ccc(OC)cc1,1,3.9,12.2,4.8,25.8
Cc1cc(C)c(OCCOCCN2CCNCC2)c(C)c1,0.9,5.6,-18.8,15.1,-1.9
COc1ccc(-c2nnc(SCC(=O)NC(C)c3ccccc3)o2)cc1OC (stereo not drawn),0.9,9.5,11.7,2.8,3.5
NC(=O)N/N=C/c1cc(Br)ccc1OC(=O)c1ccccc1,0.9,6.6,-8.1,40.0,0.8
O=C(NC1=NCCS1)c1cc(-c2ccccc2)nn1-c1ccccc1,0.8,17.3,nt,nt,1.5
SMILES,Diaphorase act,Diaphorase inh,WT yeast gro inh,L major viab,G6PDH CS
CC1CCCCN1C(=O)N[C@@H](Cc1ccccc1)C(=O)O (stereo partly drawn),0.9,6.7,-15.7,51.0*,6.6
Cc1cc(N2CCN(C)CC2)nc2ccc(NC(=S)N3CCN(c4ccccn4)CC3)cc12,1,0.0,6.5,95.2*,-0.7
CSC1=NC(C)(C)C=C(/C=C/c2c(Cl)cccc2Cl)N1,0.9,14.4,42.1,58.3*,0.4
C/C(=N\NC(=S)NCc1ccccc1)c1ccc(Br)cc1,0.9,14.0,71.5*,1.6,5.6
COc1ccc(C(=O)CSc2nnc(Cn3nnc4ccccc43)n2C)cc1,1,4.2,-27.1,-1.7,11.3
CCOC(=O)CCCSc1nnc(CCCCCN2C(=O)c3cccc4cccc(c34)C2=O)o1,0.9,14.2,14.2,-4.3,-19.3
CCCCCOc1ccc(/C=c2\sc3nc(=O)c(-c4ccccc4)nn3c2=O)cc1OC,1,1.9,-4.2,-7.1,-16.4
COc1ccc2nc(N3CCCC(C(=O)NCCCN4CCN(C)CC4)C3)sc2c1 (stereo not drawn),1,-1.5,11.2,63.8*,3.3
CC(C)OC(=O)c1ccc(NC(=O)Cn2c(-c3nonc3N)nc3ccccc32)cc1,1,2.3,-8.4,50.6*,2.8
CCNC(=O)COc1ccc(CC)cc1,1,3.5,-6.2,20.4,-1.2
C=CCNCCCCOc1ccc(OCc2ccccc2)cc1,1,2.8,15.7,99.1*,8.0
c1ccc(CN2CCN(c3ncnc4c3[nH]c3ccccc34)CC2)cc1,0.9,5.8,6.8,89.3*,1.8
CCC(C)(C)NC(=O)CN(C(=O)CNS(=O)(=O)c1ccc(C)cc1)c1ccc2c(c1)OCCO2,1,2.3,6.9,-3.7,8.9
O=[N+]([O-])c1cccc(-c2nnc(C34CC5CC(CC(C5)C3)C4)o2)c1,0.9,12.7,3.3,-7.6,7.4
CCOC(=O)N1CCN(CC(O)COCCC23CC4CC(CC(C4)C2)C3)CC1 (stereo not drawn),0.9,9.3,60.0*,87.1*,5.4
O=C(CSc1nc2ccccc2o1)N1c2ccccc2Sc2ccc(C(F)(F)F)cc21,0.8,16.3,12.3,79.7*,2.4
CN1CCN(C(=S)Nc2ccccc2Cl)CC1,0.9,9.1,6.0,-0.6,-1.1
Cc1ccc(C)c(NC(=O)Cn2nc([N+](=O)[O-])c(Br)c2C)c1,0.9,7.7,-11.3,73.3*,9.3
O=c1c(Cl)cc(Cl)nn1-c1ccccc1,1,0.3,-6.7,70.5*,9.6
O=C1C(Cl)=C(NCCCN2CCOCC2)C(=O)N1CCc1ccccc1,0.9,12.9,-3.2,96.7*,15.1
CCN(CC)CCCNC(=O)CSc1nc2c(c(C(F)(F)F)n1)CCc1ccccc1-2,0.9,8.1,-6.0,59.8*,6.7
Cc1ccc(S(=O)(=O)NCc2ccc(C(=O)NCCCN3CCC(Cc4ccccc4)CC3)cc2)cc1,1,4.4,17.4,96.0*,-3.6
O=C(Cn1c2c(sc1=O)C1c3ccccc3OCC1CS2)Nc1ccc(Cl)c(Cl)c1 (stereo not drawn),1.1,-5.4,22.4,95.7*,12.8
S=C(NN=C1C2CC3CC(C2)CC1C3)Nc1ccccc1,0.9,8.0,12.6,98.7*,-1.2
O=S(=O)(Nc1ccc(-n2cccc2)cc1)c1ccc(F)cc1,0.9,12.2,-11.0,-12.4,13.7
Cc1ccc(NC(=S)NC(C)CCc2ccccc2)cc1C (stereo not drawn),0.8,16.4,67.5*,90.3*,2.4
COc1c(F)c(F)c(C(=O)Nc2ccc(NC(=O)c3ccco3)cc2)c(F)c1F,1,-1.5,13.4,63.7*,2.1
Cc1csc2c(=O)[nH]cnc12,0.9,12.4,-7.7,-3.3,5.8
CCOc1c(Br)cc(CNc2ccc3c(c2)OCCO3)cc1OC,0.7,28.3,-4.4,8.7,6.9
